Measurements: ChEMBL document CHEMBL1152428 (Bioorg Med Chem, 2009)
Calls of active or inactive are those of the source. The rule behind the calls is not given here.

Key:
[1] = biological target: Cyclin-dependent kinase 1 (Saccharomyces cerevisiae S288c) (UniProt P00546); assay: Binding affinity to Saccharomyces cerevisiae Cdc28
How it was run: (§1)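 Budding yeast grown to OD600 ~2 were lysed under 2.5 kbar pressure in breaking buffer (25 mM Tris pH 7.4, 100 mM NaCl, 0.2% Triton X100, phosphatase and protease inhibitors) and clarified. The lysate was incubated with Sepharose matrices carrying linker-attached drug (3 µmol/ml resin), methyl control or ethanolamine-blocked beads. Bound proteins were eluted in Laemmli buffer and analysed by SDS–PAGE with silver staining or western blot.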

[2] = Inhibition of histidine6-tagged Plasmodium falciparum recombinant GSK3 expressed in Escherichia coli by scintillation counting
[3] = biological target: Cyclin-dependent protein kinase PHO85 (Saccharomyces cerevisiae S288c) (UniProt P17157); assay: Binding affinity to Saccharomyces cerevisiae Pho85; how it was run: as §1
Chain of Cyclin-dependent protein kinase PHO85 (Saccharomyces cerevisiae S288c) (P17157 whole entry, the tested form may be a part): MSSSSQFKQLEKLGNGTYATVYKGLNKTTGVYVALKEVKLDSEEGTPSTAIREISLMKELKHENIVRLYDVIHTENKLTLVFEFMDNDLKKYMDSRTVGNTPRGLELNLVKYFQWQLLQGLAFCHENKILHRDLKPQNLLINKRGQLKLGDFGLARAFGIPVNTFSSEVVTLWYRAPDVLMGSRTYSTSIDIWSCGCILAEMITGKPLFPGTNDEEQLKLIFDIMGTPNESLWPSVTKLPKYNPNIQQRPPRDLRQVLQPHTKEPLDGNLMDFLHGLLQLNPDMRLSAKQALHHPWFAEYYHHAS

[4] = biological target: Cyclin-dependent kinase 5/CDK5 activator 1 (Homo sapiens, UniProt Q00535); assay: Inhibition of GST-fused recombinant CDK5/p25 expressed in Escherichia coli after 30 mins by scintillation counting
Chain of Cyclin-dependent kinase 5/CDK5 activator 1 (Q00535 whole entry, the tested form may be a part): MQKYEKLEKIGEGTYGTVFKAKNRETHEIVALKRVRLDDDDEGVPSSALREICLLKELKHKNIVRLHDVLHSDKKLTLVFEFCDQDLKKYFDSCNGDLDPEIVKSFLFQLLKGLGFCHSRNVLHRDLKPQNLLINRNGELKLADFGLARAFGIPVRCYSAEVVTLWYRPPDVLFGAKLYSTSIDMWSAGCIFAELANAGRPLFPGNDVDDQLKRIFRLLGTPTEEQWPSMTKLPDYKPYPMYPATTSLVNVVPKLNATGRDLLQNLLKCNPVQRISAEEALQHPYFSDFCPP
Chain of Cyclin-dependent kinase 5/CDK5 activator 1 (Q15078 whole entry, further chain, the tested form may be a part): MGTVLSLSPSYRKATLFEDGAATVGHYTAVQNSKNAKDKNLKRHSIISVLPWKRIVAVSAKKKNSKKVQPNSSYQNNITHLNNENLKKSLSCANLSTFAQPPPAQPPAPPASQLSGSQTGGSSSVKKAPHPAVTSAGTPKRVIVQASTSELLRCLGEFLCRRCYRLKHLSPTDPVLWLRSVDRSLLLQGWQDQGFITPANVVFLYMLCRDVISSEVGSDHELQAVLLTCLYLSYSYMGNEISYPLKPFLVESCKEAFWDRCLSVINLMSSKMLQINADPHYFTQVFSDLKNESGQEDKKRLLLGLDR

[5] = biological target: Glycogen synthase kinase-3 (Sus scrofa, UniProt B2LUN4+I6LNT8); assay: Inhibition of pig brain GSK3alpha/beta after 30 mins by scintillation counting
[6] = biological target: Cyclin-dependent kinase 1 (Saccharomyces cerevisiae S288c, UniProt P00546); assay: Inhibition of hemagglutininin-tagged Saccharomyces cerevisiae MNY629 Cdc28/Clb2
Chain of Cyclin-dependent kinase 1 (P00546 whole entry): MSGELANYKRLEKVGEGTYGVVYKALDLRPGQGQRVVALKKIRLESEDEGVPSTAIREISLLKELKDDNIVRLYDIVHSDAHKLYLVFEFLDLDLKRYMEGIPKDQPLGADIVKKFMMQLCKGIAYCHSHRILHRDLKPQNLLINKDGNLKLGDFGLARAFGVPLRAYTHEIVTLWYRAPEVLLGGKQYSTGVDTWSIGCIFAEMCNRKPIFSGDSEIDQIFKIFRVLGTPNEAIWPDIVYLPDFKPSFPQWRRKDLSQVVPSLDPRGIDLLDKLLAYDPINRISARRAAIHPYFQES
How it was run: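 Cdc28/Clb2-HA was immunoprecipitated from strain MNY629 extracts with anti-HA and protein A/G agarose. Kinase reactions ran 30 min at 30 °C with histone H1, 15 µmol/l [γ-33P]ATP (stock) and varying drug concentrations in buffer C (25 mM MOPS pH 7.2, 15 mM MgCl2, 5 mM EGTA, 1 mM DTT, phosphatase inhibitors). Products were spotted on P81 paper, washed in 1% phosphoric acid and counted by scintillation. IC50 was taken from the dose–response curve.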

[7] = Inhibition of Marthasterias glacialis CDK1/cyclin B after 30 mins by scintillation counting
Saccharomyces cerevisiae = assay: Growth inhibition of drug-sensitized Saccharomyces cerevisiae YRP1 assessed as growth deffect; format: functional, organism-based
How it was run: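 Growth defect of the drug-sensitized YRP1 strain (snq2Δ pdr5Δ erg6Δ) was scored on agar plates by halo assay.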

[8] = biological target: Cyclin-dependent protein kinase PHO85 (Saccharomyces cerevisiae S288c) (UniProt P17157); assay: Inhibition of Saccharomyces cerevisiae YRP1 Pho85 assessed as induction of nuclear localization of GFP-tagged transcription factor Pho4 at 250 uM after 3 hrs by fluorescence microscopy
How it was run: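 The drug-sensitized strain YRP1 (snq2Δ pdr5Δ erg6Δ) carried a Pho4-GFP plasmid. Cells were grown overnight without uracil, diluted to OD600 0.5 and treated with 250 µM drug, with methanol as vehicle. After 3 h, GFP localization was examined by fluorescence microscopy (excitation 455–495 nm).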

Chain of Cyclin-dependent kinase 1 (Saccharomyces cerevisiae S288c) (P00546 2-298 limits assumed): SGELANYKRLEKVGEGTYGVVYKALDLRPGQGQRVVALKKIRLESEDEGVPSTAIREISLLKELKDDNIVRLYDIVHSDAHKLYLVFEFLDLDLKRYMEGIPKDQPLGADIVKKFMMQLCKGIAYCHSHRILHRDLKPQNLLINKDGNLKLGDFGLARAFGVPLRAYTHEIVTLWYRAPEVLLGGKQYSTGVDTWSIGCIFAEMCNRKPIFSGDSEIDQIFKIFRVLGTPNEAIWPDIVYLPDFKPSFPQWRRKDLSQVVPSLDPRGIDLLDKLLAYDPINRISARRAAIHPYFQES

Row | SMILES | Activity [1] | IC50 [2] [µM] | Activity [3] | IC50 [4] [µM] | IC50 [5] [µM] | IC50 [6] [µM] | IC50 [7] [µM] | growth inhibition (GI) (Saccharomyces cerevisiae) | Activity [8]
1 | CCCCc1c(-c2ccc(O)cc2)n(C)c2nccnc12 [N-METHYL-ALOISINE A] | inactive | > 100 | inactive | 160 | > 200 | > 33 | 140 |  | 
2 | CCCCc1c(-c2ccc(O)c(-c3cn(CCOCCOCCN)nn3)c2)n(C)c2nccnc12 |  |  |  | > 10 | > 10 |  | > 10 |  | 
3 | CCCCc1c(-c2ccc(OCCOCCOCCN)cc2)n(C)c2nccnc12 |  |  |  | 50 | 45 |  | 100 |  | 
4 | CCCCc1c(-c2ccc(OCCOCCOCCN)cc2)[nH]c2nccnc12 |  |  |  | 0.66 | 0.34 |  | 0.23 |  | 
5 | CCCCc1c(-c2ccc(O)cc2)[nH]c2nccnc12 [ALOISINE A] |  | 5.5 |  |  | 0.65 | 2.5 |  | inactive | Active
6 | CCCCc1c(-c2ccc(O)c(-c3cn(CCOCCOCCN)nn3)c2)[nH]c2nccnc12 |  |  |  | > 10 | 5.8 |  | 6.7 |  | 
